Data published in ChEMBL document CHEMBL1154198, “Chemical genetics of Plasmodium falciparum” (Nature, 2010).

What was measured:
[1] = ST_JUDE: Cytotoxicity using luciferase to measure ATP as an indicator of the viability of human Burkitt''s lymphoma lymphoblast cells (Raji); assay type: toxicity, cell-based
Toxoplasma gondii = assay: ST_JUDE: Growth inhibition of to Toxoplasma gondii, in human U-2OS cells, as measured by luciferase.; assay type: functional, organism-based; conditions: RH, U2OS
Summary of the method: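 T. gondii parasites engineered to express luciferase; drug sensitivity read by luminescence.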

Plasmodium falciparum [2] = assay: ST_JUDE: Cytotoxicity against Plasmodium falciparum V1/S; assay type: functional, organism-based
Plasmodium falciparum [3] = assay: ST_JUDE: Cytotoxicity against Plasmodium falciparum SB-A6; assay type: functional, organism-based
[4] = ST_JUDE: Cytotoxicity using luciferase to measure ATP as an indicator of the viability of human foreskin fibroblast cells (BJ); assay type: toxicity, cell-based
Plasmodium falciparum [5] = assay: ST_JUDE: Plasmodium falciparum 3D7 EC50 (uM) as measured by SYBR green dye; assay type: functional, organism-based
Leishmania major = assay: ST_JUDE: Cytotoxicity using Alamar Blue to measure viability of Leishmania major; assay type: functional, organism-based
Summary of the method: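 L. major promastigotes; drug susceptibility read with Alamar Blue.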

Plasmodium falciparum [6] = assay: ST_JUDE: Cytotoxicity against Plasmodium falciparum K1; assay type: functional, organism-based
Summary of the method: (§1)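 Asexual P. falciparum grown in human erythrocytes, exposed to compounds for 72 h, and growth read as the DNA quantity in treated versus control cultures. Dose-response run at 12 concentrations from 10 μM to 5 nM.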

[7] = ST_JUDE: Cytotoxicity using luciferase to measure ATP as an indicator of the viability of human epithelial embryonic kidney cells (HEK293); assay type: toxicity, cell-based
Plasmodium falciparum [8] = assay: ST_JUDE: Cytotoxicity against Plasmodium falciparum Dd2; assay type: functional, organism-based
Plasmodium falciparum [9] = assay: ST_JUDE: Cytotoxicity against Plasmodium falciparum 3D7; assay type: functional, organism-based; summary of the method: as §1
[10] = ST_JUDE: Cytotoxicity using luciferase to measure ATP as an indicator of the viability of human epithelial hepatocellular carcinoma cells (HepG2); assay type: toxicity, cell-based
Plasmodium falciparum [11] = assay: ST_JUDE: Cytotoxicity against Plasmodium falciparum W2; assay type: functional, organism-based
Plasmodium falciparum [12] = assay: ST_JUDE: Cytotoxicity against Plasmodium falciparum D10 transfected with yeast DHOD; assay type: functional, organism-based
Plasmodium falciparum [13] = assay: ST_JUDE: Plasmodium falciparum K1 EC50 (uM) as measured by SYBR green dye; assay type: functional, organism-based
Trypanosoma brucei = assay: ST_JUDE: Cytotoxicity using luciferase to measure ATP as an indicator of the viability of Trypanosoma brucei; assay type: functional, organism-based

For CCCN(C(=O)C(=O)Nc1ccc2nc3n(c(=O)c2c1)CCCCC3)c1ccc(OCC)cc1, the EC50 [1] was > 47.3 µM, the EC50 (Toxoplasma gondii) was > 25.9 µM and the EC50 (Plasmodium falciparum [2]) was 0.215 µM. For the same molecule, the EC50 (Plasmodium falciparum [3]) was 0.346 µM, the EC50 [4] was > 47.3 µM and the EC50 (Plasmodium falciparum [5]) was 0.673 µM. The EC50 (Leishmania major) was > 20.2 µM, the EC50 (Plasmodium falciparum [6]) was 0.326 µM and the EC50 [7] was > 47.3 µM. The EC50 (Plasmodium falciparum [8]) was 0.7 µM, the EC50 (Plasmodium falciparum [9]) was 0.49 µM and the EC50 [10] was > 47.3 µM. The EC50 (Plasmodium falciparum [11]) was 0.334 µM, the EC50 (Plasmodium falciparum [12]) was 0.22 µM and the EC50 (Plasmodium falciparum [13]) was 0.289 µM. The EC50 (Trypanosoma brucei) was > 45.3 µM.

In the case of COc1ccc(NC(=O)C2c3ccccc3C(=O)N(CC(C)C)C2c2cccs2)cc1Cl (stereo not drawn), the EC50 [1] is reported as > 40.4 µM, the EC50 (Toxoplasma gondii) is reported as > 22.1 µM and the EC50 (Plasmodium falciparum [2]) is reported as 0.244 µM. For the same molecule, the EC50 (Plasmodium falciparum [3]) was 0.15 µM, the EC50 [4] was > 40.4 µM and the EC50 (Plasmodium falciparum [5]) was 0.119 µM. For the same molecule, the EC50 (Leishmania major) was > 17.3 µM, the EC50 (Plasmodium falciparum [6]) was 0.134 µM and the EC50 [7] was > 40.4 µM. For the same molecule, the EC50 (Plasmodium falciparum [8]) was 0.167 µM, the EC50 (Plasmodium falciparum [9]) was 0.117 µM and the EC50 [10] was > 40.4 µM. It also gave an EC50 (Plasmodium falciparum [11]) of 0.555 µM, an EC50 (Plasmodium falciparum [12]) of 0.133 µM and an EC50 (Plasmodium falciparum [13]) of 0.139 µM. It also gave an EC50 (Trypanosoma brucei) of 2.63 µM.

With CCOc1cc2c(cc1OCC)C(c1cc(Cl)ccc1O)NCC2 (stereo not drawn) the EC50 [1] was > 46.9 µM, the EC50 (Toxoplasma gondii) was > 25.7 µM and the EC50 (Plasmodium falciparum [2]) was 1.32 µM. The EC50 (Plasmodium falciparum [3]) was 3.5 µM, the EC50 [4] was > 46.9 µM and the EC50 (Plasmodium falciparum [5]) was 0.898 µM. The EC50 (Leishmania major) was > 20.1 µM, the EC50 (Plasmodium falciparum [6]) was 0.722 µM and the EC50 [7] was > 46.9 µM. For the same molecule, the EC50 (Plasmodium falciparum [8]) was 2.01 µM, the EC50 (Plasmodium falciparum [9]) was 1.82 µM and the EC50 [10] was 21 µM. The EC50 (Plasmodium falciparum [11]) was 0.732 µM, the EC50 (Plasmodium falciparum [12]) was 3.57 µM and the EC50 (Plasmodium falciparum [13]) was 0.243 µM. For the same molecule, the EC50 (Trypanosoma brucei) was 9.49 µM.

With CCCn1c2c(c(=N)c3c1CCC3)CCCC2 the EC50 [1] was > 40.3 µM, the EC50 (Toxoplasma gondii) was > 22.1 µM and the EC50 (Plasmodium falciparum [2]) was 7.63 µM. The EC50 (Plasmodium falciparum [3]) was 3.61 µM, the EC50 [4] was > 40.3 µM and the EC50 (Plasmodium falciparum [5]) was 2.96 µM. For the same molecule, the EC50 (Leishmania major) was 0.532 µM, the EC50 (Plasmodium falciparum [6]) was 3 µM and the EC50 [7] was > 40.3 µM. For the same molecule, the EC50 (Plasmodium falciparum [8]) was 1.97 µM, the EC50 (Plasmodium falciparum [9]) was 2.56 µM and the EC50 [10] was > 40.3 µM. The EC50 (Plasmodium falciparum [11]) was > 10.4 µM, the EC50 (Plasmodium falciparum [12]) was > 10.4 µM and the EC50 (Plasmodium falciparum [13]) was 3.02 µM. For the same molecule, the EC50 (Trypanosoma brucei) was > 38.7 µM.

In the case of CO/C(O)=C1\C(C)=NC2=C(C(=O)CC(c3ccc(OC)c(OC)c3)C2)C1c1ccccc1F (stereo not drawn), the EC50 [1] is reported as > 44.8 µM, the EC50 (Toxoplasma gondii) is reported as > 24.5 µM and the EC50 (Plasmodium falciparum [2]) is reported as 0.911 µM. For the same molecule, the EC50 (Plasmodium falciparum [3]) was 0.556 µM, the EC50 [4] was > 44.8 µM and the EC50 (Plasmodium falciparum [5]) was 0.504 µM. The EC50 (Leishmania major) was > 19.2 µM, the EC50 (Plasmodium falciparum [6]) was 0.412 µM and the EC50 [7] was > 44.8 µM. For the same molecule, the EC50 (Plasmodium falciparum [8]) was 0.766 µM, the EC50 (Plasmodium falciparum [9]) was 0.427 µM and the EC50 [10] was > 44.8 µM. The EC50 (Plasmodium falciparum [11]) was 0.296 µM, the EC50 (Plasmodium falciparum [12]) was 0.746 µM and the EC50 (Plasmodium falciparum [13]) was 0.433 µM. For the same molecule, the EC50 (Trypanosoma brucei) was > 42.9 µM.

For Cc1ccc2c(c1)N(C)/C(=C/c1sc3ccccc3[n+]1CCO)S2, the EC50 [1] was 2.1 µM, the EC50 (Toxoplasma gondii) was > 10.6 µM and the EC50 (Plasmodium falciparum [2]) was 0.546 µM. The EC50 (Plasmodium falciparum [3]) was 0.514 µM, the EC50 [4] was > 19.3 µM and the EC50 (Plasmodium falciparum [5]) was 1.58 µM. For the same molecule, the EC50 (Leishmania major) was > 8.28 µM, the EC50 (Plasmodium falciparum [6]) was 0.42 µM and the EC50 [7] was > 19.3 µM. The EC50 (Plasmodium falciparum [8]) was 0.341 µM, the EC50 (Plasmodium falciparum [9]) was 0.32 µM and the EC50 [10] was > 19.3 µM. For the same molecule, the EC50 (Plasmodium falciparum [11]) was 0.431 µM, the EC50 (Plasmodium falciparum [12]) was 0.362 µM and the EC50 (Plasmodium falciparum [13]) was 0.44 µM. The EC50 (Trypanosoma brucei) was 6.04 µM.

In the case of CCOC(=O)C1(Cc2ccccc2)CCN(Cc2cccc(OC)c2O)CC1, the EC50 [1] is reported as > 37 µM, the EC50 (Toxoplasma gondii) is reported as > 20.3 µM and the EC50 (Plasmodium falciparum [2]) is reported as 0.908 µM. The EC50 (Plasmodium falciparum [3]) was 3 µM, the EC50 [4] was > 37 µM and the EC50 (Plasmodium falciparum [5]) was 2.29 µM. The EC50 (Leishmania major) was > 15.8 µM, the EC50 (Plasmodium falciparum [6]) was 0.645 µM and the EC50 [7] was > 37 µM. For the same molecule, the EC50 (Plasmodium falciparum [8]) was 1.76 µM, the EC50 (Plasmodium falciparum [9]) was 1.49 µM and the EC50 [10] was > 37 µM. It also gave an EC50 (Plasmodium falciparum [11]) of 1.43 µM, an EC50 (Plasmodium falciparum [12]) of 2.55 µM and an EC50 (Plasmodium falciparum [13]) of 1.05 µM. It also gave an EC50 (Trypanosoma brucei) of 30.9 µM.

In the case of Cc1ccc(C(O)(CNCc2ccccc2)c2ccc(Br)cc2)cc1 (stereo not drawn), the EC50 [1] is reported as 35.5 µM, the EC50 (Toxoplasma gondii) is reported as > 26.5 µM and the EC50 (Plasmodium falciparum [2]) is reported as 1.28 µM. For the same molecule, the EC50 (Plasmodium falciparum [3]) was 3.45 µM, the EC50 [4] was > 48.3 µM and the EC50 (Plasmodium falciparum [5]) was 2.23 µM. The EC50 (Leishmania major) was > 20.7 µM, the EC50 (Plasmodium falciparum [6]) was 1.17 µM and the EC50 [7] was > 48.3 µM. For the same molecule, the EC50 (Plasmodium falciparum [8]) was 1.47 µM, the EC50 (Plasmodium falciparum [9]) was 2.1 µM and the EC50 [10] was 20 µM. For the same molecule, the EC50 (Plasmodium falciparum [11]) was 4.37 µM, the EC50 (Plasmodium falciparum [12]) was 1.73 µM and the EC50 (Plasmodium falciparum [13]) was 1.11 µM. The EC50 (Trypanosoma brucei) was 9.55 µM.
